Experiment [1] has as its target T1, 5-hydroxytryptamine receptor 1A (Rattus norvegicus, UniProt P19327).
T1 sequence (P19327 whole entry): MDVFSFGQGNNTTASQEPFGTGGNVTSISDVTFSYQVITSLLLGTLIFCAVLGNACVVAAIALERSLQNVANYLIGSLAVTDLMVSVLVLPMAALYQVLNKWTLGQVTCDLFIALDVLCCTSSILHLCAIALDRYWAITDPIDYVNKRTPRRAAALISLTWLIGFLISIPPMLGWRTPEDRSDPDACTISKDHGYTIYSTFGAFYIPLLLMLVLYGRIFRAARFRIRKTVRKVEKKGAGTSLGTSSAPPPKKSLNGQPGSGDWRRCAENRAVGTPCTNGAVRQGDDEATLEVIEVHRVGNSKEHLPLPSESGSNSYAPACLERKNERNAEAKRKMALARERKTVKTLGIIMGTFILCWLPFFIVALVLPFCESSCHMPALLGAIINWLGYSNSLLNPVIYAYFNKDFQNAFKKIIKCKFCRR
Nature of the experiment: Inhibition of [3H]8-OH-DPAT binding to Serotonin 5-HT1A receptor from rat brain cortex.

The target of experiment [2] is T2, Adrenergic receptor alpha-2 (Rattus norvegicus, UniProt P22086+P19328+P22909).
T2 sequence (P22086 whole entry): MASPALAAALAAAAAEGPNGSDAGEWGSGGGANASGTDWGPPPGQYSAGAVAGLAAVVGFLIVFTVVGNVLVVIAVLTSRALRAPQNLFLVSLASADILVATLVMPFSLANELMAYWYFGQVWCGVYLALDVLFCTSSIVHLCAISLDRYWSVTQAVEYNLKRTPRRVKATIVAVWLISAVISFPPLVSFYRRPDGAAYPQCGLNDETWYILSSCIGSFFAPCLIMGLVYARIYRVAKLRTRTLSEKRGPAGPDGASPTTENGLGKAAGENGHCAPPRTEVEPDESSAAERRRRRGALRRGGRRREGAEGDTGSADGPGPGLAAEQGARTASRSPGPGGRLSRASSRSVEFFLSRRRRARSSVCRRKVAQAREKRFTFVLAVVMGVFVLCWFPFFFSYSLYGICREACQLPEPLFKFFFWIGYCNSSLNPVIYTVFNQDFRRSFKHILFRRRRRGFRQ
T2 sequence (P19328 whole entry): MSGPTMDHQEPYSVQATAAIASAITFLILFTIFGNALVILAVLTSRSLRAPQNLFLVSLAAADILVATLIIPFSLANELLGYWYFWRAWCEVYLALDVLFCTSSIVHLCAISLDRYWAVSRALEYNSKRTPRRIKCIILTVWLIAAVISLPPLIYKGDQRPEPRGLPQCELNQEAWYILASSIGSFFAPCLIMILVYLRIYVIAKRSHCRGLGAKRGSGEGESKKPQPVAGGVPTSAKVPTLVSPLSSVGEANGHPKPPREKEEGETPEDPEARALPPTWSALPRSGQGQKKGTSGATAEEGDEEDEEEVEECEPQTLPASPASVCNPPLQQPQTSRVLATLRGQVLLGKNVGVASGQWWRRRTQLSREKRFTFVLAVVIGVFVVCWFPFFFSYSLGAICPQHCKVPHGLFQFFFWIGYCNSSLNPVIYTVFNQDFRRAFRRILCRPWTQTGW
T2 sequence (P22909 whole entry): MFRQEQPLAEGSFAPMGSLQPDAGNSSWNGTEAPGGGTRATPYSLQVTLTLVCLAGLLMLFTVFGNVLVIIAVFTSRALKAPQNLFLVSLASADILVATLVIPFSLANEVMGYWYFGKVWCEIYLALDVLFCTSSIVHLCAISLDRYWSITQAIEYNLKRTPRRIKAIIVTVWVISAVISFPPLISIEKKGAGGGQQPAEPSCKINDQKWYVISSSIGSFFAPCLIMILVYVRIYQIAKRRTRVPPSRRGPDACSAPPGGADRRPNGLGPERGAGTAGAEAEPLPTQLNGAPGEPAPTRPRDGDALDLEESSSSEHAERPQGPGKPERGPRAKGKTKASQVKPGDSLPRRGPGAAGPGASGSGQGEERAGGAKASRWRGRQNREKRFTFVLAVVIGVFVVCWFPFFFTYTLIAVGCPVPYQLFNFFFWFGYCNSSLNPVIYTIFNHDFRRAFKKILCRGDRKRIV
Briefly: Inhibition of [3H]yohimbine binding to Adrenergic receptor alpha 2 receptor from rat brain cortex. Summed up: (§1)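 Brain cortex homogenized in 5 mM Tris-HCl/5 mM EDTA, washed three times at 50 000g, resuspended in 50 mM Tris-HCl/0.5 mM EDTA pH 7.5; 10 mg fresh tissue per tube. [3H]yohimbine 1 nM final, 30 min at 25 °C, GF/B filtration, scintillation counting. Six concentrations in triplicate; IC50 converted to Ki (Cheng–Prusoff).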

Experiment [3] addresses T2, Adrenergic receptor alpha-2. Nature of the experiment: Inhibition of [3H]yohimbine binding to Adrenergic alpha 2 receptor from rat brain cortex. Summed up:
as §1

The record followed here is ChEMBL document CHEMBL1141158, “New 5-hydroxytryptamine(1A) receptor ligands containing a norbornene nucleus: synthesis and in vitro pharmacological evaluation” (J Med Chem, 2005).

Take `COc1ccccc1N1CCN(CCCON2C(=O)C3C4C=CC(C4)C3C2=O)CC1` (stereo unspecified): the Ki in experiment [1] stood at 0.021 nM; in experiment [2], 3650 nM.
For `O=C1C2C3C=CC(C3)C2C(=O)N1OCCCN1CCN(c2cccc(Cl)c2)CC1` (stereo unspecified), in that order: 3.36 nM and 1710 nM.
The corresponding values for `O=C1C2C3C=CC(C3)C2C(=O)N1OCCCN1CCN(c2cccc(C(F)(F)F)c2)CC1` (stereo unspecified) are 5.13 nM and 4680 nM.
The corresponding values for `O=C1C2C3C=CC(C3)C2C(=O)N1OCCCN1CCN(c2ccccc2Cl)CC1` (stereo unspecified) are 4.13 nM and 3140 nM.
As to `O=C1C2C3C=CC(C3)C2C(=O)N1OCCN1CCN(c2cccc(C(F)(F)F)c2)CC1` (stereo unspecified), the Ki was 2.14 nM in experiment [1] and above 10000 nM in experiment [2].
In experiment [3], `O=C1C2C3C=CC(C3)C2C(=O)N1OCCN1CCN(c2ccccc2Cl)CC1` (stereo unspecified) returned a Ki of 691 nM. This counts as sub-micromolar.
